Values after ≈ are worked out from the molar mass of the structure shown.
What was measured:
Escherichia coli [1] = assay: Compound was tested in vitro for antibacterial activity against the microbial strain Escherichia coli NIHJ JC-2.; assay type: functional
Mus musculus [2] = species on record: Mus musculus; assay: Antibacterial activity (oral efficacy) against systemic infections due to Staphylococcus aureus 50774 microbial strains in mice was determined; assay type: functional
Method in brief: (§1)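 Male Std-ddY mice (20 ± 2 g), in groups of 10 or more, were infected with S. aureus 50774 (iv, 5×10^8 cells), E. coli P-5101 (ip, 9×10^6 cells) or P. aeruginosa 12 (ip, 4×10^3 cells). Compounds were suspended in 0.2% sodium (carboxymethyl)cellulose and dosed orally at 0 and 6 h postinfection. Survival was scored at 2 weeks for S. aureus and at 1 week for the others.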

Mus musculus [3] = assay: Antibacterial activity against Escherichia coli P-5101 microbial strains in mice was determined expressed as ED50 (mg/kg); assay type: functional; method in brief: as §1
Mus musculus [4] = assay: Antibacterial activity against Pseudomonas aeruginosa 12 microbial strains in mice was determined expressed as ED50 (mg/kg); assay type: functional; method in brief: as §1
Pseudomonas aeruginosa [5] = assay: Compound was tested in vitro for antibacterial activity against the microbial strain Pseudomonas aeruginosa 12.; assay type: functional
Staphylococcus aureus [6] = assay: Compound was tested in vitro for antibacterial activity against the microbial strain Staphylococcus aureus 209P JC-1.; assay type: functional
Escherichia coli [7] = assay: Antibacterial activity against Escherichia coli P-5101 microbial strains; was determined expressed as MIC
Pseudomonas aeruginosa [8] = assay: Antibacterial activity against Pseudomonas aeruginosa 12 microbial strains; was determined expressed as MIC
Staphylococcus aureus [9] = assay: Antibacterial activity against Staphylococcus aureus 50774 microbial strains; was determined expressed as MIC
Escherichia coli [10] = assay: Antibacterial activity against Escherichia coli P-5101 microbial strains was determined expressed as MIC
Staphylococcus aureus [11] = assay: Antibacterial activity against Staphylococcus aureus 50774 microbial strains; was determined expressed as MIC; remark: listed apart in the source
Pseudomonas aeruginosa [12] = assay: Compound was tested in vitro for antibacterial activity against the microbial strainP. aeruginosa 12.; assay type: functional
Method in brief: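 MIC (µg/mL) was determined by twofold agar dilution on Mueller-Hinton agar at pH 7.4. Inocula were about 10⁶ CFU. Growth was read after 20 h incubation at 37 °C.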

Structure (SMILES)	MIC (Escherichia coli [1])	ED50 (Mus musculus [2])	ED50 (Mus musculus [3])	ED50 (Mus musculus [4])	MIC (Pseudomonas aeruginosa [5])	MIC (Staphylococcus aureus [6])	MIC (Escherichia coli [7])	MIC (Pseudomonas aeruginosa [8])	MIC (Staphylococcus aureus [9])	MIC (Escherichia coli [10])	MIC (Staphylococcus aureus [11])	MIC (Pseudomonas aeruginosa [12])
CCn1cc(C(=O)O)c(=O)c2cc(F)c(N3CCNCC3)nc21 [ENOXACIN]	0.2 µg/mL (≈ 0.624 µM)	10 mg/kg	1.9 mg/kg	9 mg/kg	0.78 µg/mL (≈ 2.44 µM)	0.78 µg/mL (≈ 2.44 µM)	0.1 µg/mL (≈ 0.312 µM)	0.78 µg/mL (≈ 2.44 µM)	0.78 µg/mL (≈ 2.44 µM)			
O=C(O)c1cn(CCF)c2nc(N3CCNCC3)c(F)cc2c1=O	0.2 µg/mL (≈ 0.591 µM)				0.78 µg/mL (≈ 2.31 µM)	0.39 µg/mL (≈ 1.15 µM)						
CCn1cc(C(=O)O)c(=O)c2cc(F)c(-c3ccncc3)nc21	0.2 µg/mL (≈ 0.638 µM)				3.13 µg/mL (≈ 9.99 µM)	0.39 µg/mL (≈ 1.24 µM)						
CCn1cc(C(=O)O)c(=O)c2ccc(-c3ccncc3)nc21	0.78 µg/mL (≈ 2.64 µM)				12.5 µg/mL (≈ 42.3 µM)	1.56 µg/mL (≈ 5.28 µM)						
O=C(O)c1cn(C2CC2)c2nc(-c3ccncc3)c(F)cc2c1=O	0.1 µg/mL (≈ 0.307 µM)	5.43 mg/kg	4.48 mg/kg	15 mg/kg	0.78 µg/mL (≈ 2.4 µM)	0.2 µg/mL (≈ 0.615 µM)		0.78 µg/mL (≈ 2.4 µM)		0.05 µg/mL (≈ 0.154 µM)	0.1 µg/mL (≈ 0.307 µM)	
C=Cn1cc(C(=O)O)c(=O)c2cc(F)c(-c3ccncc3)nc21	0.78 µg/mL (≈ 2.51 µM)				6.25 µg/mL (≈ 20.1 µM)	1.56 µg/mL (≈ 5.01 µM)						
O=C(O)c1cn(CCO)c2nc(-c3ccncc3)c(F)cc2c1=O	1.56 µg/mL (≈ 4.74 µM)				50 µg/mL (≈ 152 µM)	50 µg/mL (≈ 152 µM)						
CCn1cc(C(=O)O)c(=O)c2ccc(-c3ccncc3)cc21 [ROSOXACIN]	0.39 µg/mL (≈ 1.33 µM)	6.8 mg/kg	7.3 mg/kg	29.2 mg/kg	3.13 µg/mL (≈ 10.6 µM)	0.78 µg/mL (≈ 2.65 µM)		3.13 µg/mL (≈ 10.6 µM)		0.2 µg/mL (≈ 0.68 µM)	0.39 µg/mL (≈ 1.33 µM)	
O=C(O)c1cn(CCF)c2nc(-c3ccncc3)c(F)cc2c1=O	0.2 µg/mL (≈ 0.604 µM)	3.37 mg/kg	4.91 mg/kg	14.9 mg/kg	1.56 µg/mL (≈ 4.71 µM)	0.39 µg/mL (≈ 1.18 µM)		1.56 µg/mL (≈ 4.71 µM)		0.1 µg/mL (≈ 0.302 µM)	0.39 µg/mL (≈ 1.18 µM)	
C=Cn1cc(C(=O)O)c(=O)c2cc(F)c(N3CCNCC3)nc21	0.1 µg/mL (≈ 0.314 µM)				0.39 µg/mL (≈ 1.23 µM)	1.56 µg/mL (≈ 4.9 µM)						
CCn1cc(C(=O)O)c(=O)c2ccc(N3CCNCC3)nc21	6.25 µg/mL (≈ 20.7 µM)					12.5 µg/mL (≈ 41.3 µM)						12.5 µg/mL (≈ 41.3 µM)
